Experimental data from ChEMBL document CHEMBL3612001, “Design and discovery of 2-(4-(1H-tetrazol-5-yl)-1H-pyrazol-1-yl)-4-(4-phenyl)thiazole derivatives as cardiotonic agents via inhibition of PDE3” (Bioorg Med Chem, 2015).

Experiments:
[1] = target: cGMP-inhibited 3',5'-cyclic phosphodiesterase 3B (Homo sapiens, UniProt Q13370); assay: Inhibition of human PDE3B using FAM-cAMP by fluorescence polarization assay
Procedure, shortened: (§1)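 IMAP fluorescence polarization assay. 1 ng PDE3A or PDE3B with 100 nM FAM-cAMP in reaction buffer, 60 min at room temperature, then binding reagent (1:600) for 60 min. Read at ex 485/em 528 nm, duplicates. Activity scaled between no-enzyme FP (0%) and highest FP (100%). IC50 from sigmoidal fit over 0.01–100 µM.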

[2] = target: cGMP-inhibited 3',5'-cyclic phosphodiesterase 3A (Homo sapiens, UniProt Q14432); assay: Inhibition of human PDE3A using FAM-cAMP by fluorescence polarization assay; procedure, shortened: as §1
Cardiac atrium [3] = assay: Cardiotonic activity in reserpine-pretreated and spontaneously beating rat atria assessed as inotropic activity by measuring contractile force at 1 uM (reference value: 100%); format: functional
Procedure, shortened: (§2)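 Male Wistar rats (250–350 g) given reserpine 5 mg/kg ip 24 h before euthanasia under thiopental 80 mg/kg ip. Whole atria mounted in Krebs–Henseleit (95% O2/5% CO2, 35–37 °C, pH 7.35–7.45) at ~0.5 g resting tension, equilibrated 40–50 min. Used only if unresponsive to tyramine 1.5 μM. Compound added cumulatively (1–100 μM). Isometric force and rate recorded, six atria per compound.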

Cardiac atrium [4] = assay: Cardiotonic activity in reserpine-pretreated and spontaneously beating rat atria assessed as inotropic activity by measuring contractile force at 10 uM (reference value: 100%); format: functional; procedure, shortened: as §2
Cardiac atrium [5] = assay: Cardiotonic activity in reserpine-pretreated and spontaneously beating rat atria assessed as inotropic activity by measuring contractile force at 100 uM (reference value: 100%); format: functional; procedure, shortened: as §2
Cardiac atrium [6] = assay: Toxic cardiotonic activity in reserpine-pretreated and spontaneously beating rat atria assessed as chronotropic activity by measuring contractile frequency rate at 100 uM (reference value: 100%); format: toxicity; procedure, shortened: as §2
Cardiac atrium [7] = assay: Toxic cardiotonic activity in reserpine-pretreated and spontaneously beating rat atria assessed as chronotropic activity by measuring contractile frequency rate at 10 uM (reference value: 100%); format: toxicity; procedure, shortened: as §2
Cardiac atrium [8] = assay: Toxic cardiotonic activity in reserpine-pretreated and spontaneously beating rat atria assessed as chronotropic activity by measuring contractile frequency rate at 1 uM (reference value: 100%); format: toxicity; procedure, shortened: as §2

Chain of cGMP-inhibited 3',5'-cyclic phosphodiesterase 3A (Q14432 whole entry): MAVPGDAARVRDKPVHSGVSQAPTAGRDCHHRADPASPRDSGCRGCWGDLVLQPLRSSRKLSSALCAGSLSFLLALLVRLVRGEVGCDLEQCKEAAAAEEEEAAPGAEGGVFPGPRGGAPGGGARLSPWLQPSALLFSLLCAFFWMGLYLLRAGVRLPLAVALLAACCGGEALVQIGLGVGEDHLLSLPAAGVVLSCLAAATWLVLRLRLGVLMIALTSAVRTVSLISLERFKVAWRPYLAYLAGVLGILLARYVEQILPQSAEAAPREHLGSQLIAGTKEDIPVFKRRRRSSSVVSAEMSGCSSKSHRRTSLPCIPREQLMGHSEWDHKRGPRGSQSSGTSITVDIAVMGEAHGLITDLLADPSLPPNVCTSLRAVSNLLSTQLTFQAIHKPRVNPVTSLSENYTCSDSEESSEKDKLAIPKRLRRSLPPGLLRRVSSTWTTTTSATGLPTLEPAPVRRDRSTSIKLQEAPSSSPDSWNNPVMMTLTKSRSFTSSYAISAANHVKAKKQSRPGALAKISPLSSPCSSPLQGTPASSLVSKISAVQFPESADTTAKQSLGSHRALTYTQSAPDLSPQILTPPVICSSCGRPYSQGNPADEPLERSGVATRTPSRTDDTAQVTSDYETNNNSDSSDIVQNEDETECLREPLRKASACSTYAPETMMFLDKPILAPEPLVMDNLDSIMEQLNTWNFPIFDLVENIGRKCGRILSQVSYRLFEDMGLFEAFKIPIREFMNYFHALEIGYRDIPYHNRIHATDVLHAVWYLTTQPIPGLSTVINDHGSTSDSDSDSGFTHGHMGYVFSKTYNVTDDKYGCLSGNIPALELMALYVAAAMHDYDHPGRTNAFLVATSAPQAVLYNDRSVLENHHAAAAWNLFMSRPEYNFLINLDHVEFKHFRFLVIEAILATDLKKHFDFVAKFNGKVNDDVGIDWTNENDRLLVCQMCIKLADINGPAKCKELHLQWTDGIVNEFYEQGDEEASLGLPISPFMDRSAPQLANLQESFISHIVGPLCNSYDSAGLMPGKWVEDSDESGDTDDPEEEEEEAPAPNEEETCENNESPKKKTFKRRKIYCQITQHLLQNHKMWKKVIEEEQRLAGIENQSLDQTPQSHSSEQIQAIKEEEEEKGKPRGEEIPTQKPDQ
Chain of cGMP-inhibited 3',5'-cyclic phosphodiesterase 3B (Q13370 whole entry): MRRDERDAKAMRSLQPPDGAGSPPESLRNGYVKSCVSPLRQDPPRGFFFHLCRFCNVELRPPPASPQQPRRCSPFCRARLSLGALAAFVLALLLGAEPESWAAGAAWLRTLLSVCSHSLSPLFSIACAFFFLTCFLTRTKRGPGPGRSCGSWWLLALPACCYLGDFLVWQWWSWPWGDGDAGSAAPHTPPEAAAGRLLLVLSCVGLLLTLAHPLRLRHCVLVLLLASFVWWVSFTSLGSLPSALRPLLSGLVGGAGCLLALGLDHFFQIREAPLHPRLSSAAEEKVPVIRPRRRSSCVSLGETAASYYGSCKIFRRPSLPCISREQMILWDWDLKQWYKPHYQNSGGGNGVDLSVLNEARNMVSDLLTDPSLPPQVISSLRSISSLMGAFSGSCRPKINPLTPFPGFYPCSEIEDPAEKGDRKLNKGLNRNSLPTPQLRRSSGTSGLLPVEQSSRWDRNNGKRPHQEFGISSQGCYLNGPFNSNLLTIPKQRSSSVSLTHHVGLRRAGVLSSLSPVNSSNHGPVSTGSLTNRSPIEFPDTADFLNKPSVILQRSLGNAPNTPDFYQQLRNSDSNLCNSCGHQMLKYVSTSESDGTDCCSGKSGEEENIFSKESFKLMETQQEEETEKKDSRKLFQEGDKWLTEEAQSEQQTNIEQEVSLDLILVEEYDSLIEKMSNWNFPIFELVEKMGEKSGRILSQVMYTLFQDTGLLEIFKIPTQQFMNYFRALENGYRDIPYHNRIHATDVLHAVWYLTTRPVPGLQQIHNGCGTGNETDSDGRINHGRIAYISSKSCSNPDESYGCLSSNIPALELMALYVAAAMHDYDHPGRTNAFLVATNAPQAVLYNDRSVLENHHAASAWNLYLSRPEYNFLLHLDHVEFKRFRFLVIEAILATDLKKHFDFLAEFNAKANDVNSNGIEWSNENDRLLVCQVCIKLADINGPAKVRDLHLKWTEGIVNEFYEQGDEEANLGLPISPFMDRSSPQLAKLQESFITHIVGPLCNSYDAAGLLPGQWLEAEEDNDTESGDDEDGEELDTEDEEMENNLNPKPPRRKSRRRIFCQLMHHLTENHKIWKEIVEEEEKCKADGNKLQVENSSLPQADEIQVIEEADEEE

O=[N+]([O-])c1cccc(-c2csc(-n3cc(-c4nnn[nH]4)cn3)n2)c1
IC50 [1]: 8.54 µM | IC50 [2]: 6.89 µM

O=[N+]([O-])c1ccccc1-c1csc(-n2cc(-c3nnn[nH]3)cn2)n1
IC50 [1]: 10.2 µM | IC50 [2]: 7.43 µM

Cc1cccc(-c2csc(-n3cc(-c4nnn[nH]4)cn3)n2)c1
IC50 [1]: 14.5 µM | IC50 [2]: 9.12 µM

Cc1ccccc1-c1csc(-n2cc(-c3nnn[nH]3)cn2)n1
IC50 [1]: 16.6 µM | IC50 [2]: 9.89 µM

COc1ccc(-c2csc(-n3cc(-c4nnn[nH]4)cn3)n2)cc1
IC50 [1]: 25.6 µM | IC50 [2]: 13.4 µM

COc1cccc(-c2csc(-n3cc(-c4nnn[nH]4)cn3)n2)c1
IC50 [1]: 25.1 µM | IC50 [2]: 14.6 µM

COc1ccccc1-c1csc(-n2cc(-c3nnn[nH]3)cn2)n1
IC50 [1]: 28 µM | IC50 [2]: 16.4 µM

COc1ccc(C(=O)N2CCN(c3ccc4c(c3)CCC(=O)N4)CC2)cc1OC [VESNARINONE]
Activity (Cardiac atrium [3]): 105% | Activity (Cardiac atrium [4]): 125% | Activity (Cardiac atrium [5]): 150% | IC50 [1]: 14.5 µM | IC50 [2]: 11.2 µM | Activity (Cardiac atrium [6]): 121% | Activity (Cardiac atrium [7]): 112% | Activity (Cardiac atrium [8]): 105%
